Source: ChEMBL document CHEMBL1136050, “Synthesis, structural evaluation, and estrogen receptor interaction of 2,3-diarylpiperazines” (J Med Chem, 2002)

Experiments:
[1] = target: T1, Estrogen receptor (Homo sapiens) (UniProt P03372); assay: Activation of the estrogen receptors of MCF-7-2a cells at 10e-6 M.
T1 sequence (whole entry): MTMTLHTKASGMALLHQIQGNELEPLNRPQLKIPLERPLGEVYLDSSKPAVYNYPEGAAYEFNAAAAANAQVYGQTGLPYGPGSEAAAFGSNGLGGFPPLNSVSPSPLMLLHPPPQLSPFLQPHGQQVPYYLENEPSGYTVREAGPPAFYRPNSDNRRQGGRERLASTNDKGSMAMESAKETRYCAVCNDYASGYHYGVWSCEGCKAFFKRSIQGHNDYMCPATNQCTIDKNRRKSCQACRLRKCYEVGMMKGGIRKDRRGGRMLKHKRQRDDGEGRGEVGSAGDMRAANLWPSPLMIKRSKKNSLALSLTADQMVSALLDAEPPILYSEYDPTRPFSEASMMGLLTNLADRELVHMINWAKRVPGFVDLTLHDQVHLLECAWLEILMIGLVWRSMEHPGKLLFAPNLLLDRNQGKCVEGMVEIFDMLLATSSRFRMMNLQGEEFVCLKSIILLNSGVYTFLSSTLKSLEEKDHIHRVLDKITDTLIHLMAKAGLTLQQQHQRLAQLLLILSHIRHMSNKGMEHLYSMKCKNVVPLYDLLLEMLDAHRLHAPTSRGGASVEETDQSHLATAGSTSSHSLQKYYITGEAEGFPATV
Summary of the method: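 MCF-7-2a cells stably carrying ERE(wtc)luc, kept one week in DMEM with L-glutamine, antibiotics and dextran/charcoal-treated BCS (50 mL/L). Seeded at about 2.2 × 10^5 cells/mL in six-well plates; compound added after 24 h and cells incubated 50 h. Lysed 20 min at room temperature, luciferase luminescence read for 10 s (RLU), normalized to Bradford protein. Line value taken at 1 μM.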

[2] = test system: Estrogen receptor alpha (Bos taurus); assay: Relative binding affinity to Estrogen receptor alpha in calf uterine cytosol compared to [3H]E2.; conditions: Uterus

| Relative activation [1] [%] | relative binding affinity (RBA) [2] | Structure (SMILES) |
| --- | --- | --- |
| 20 | < 0.02 | Oc1ccc([C@H]2NCCN[C@H]2c2c(Cl)cc(O)cc2Cl)c(Cl)c1 |
| 73 | 0.05 | Oc1cc(Cl)c([C@H]2NCCN[C@H]2c2c(Cl)cc(O)cc2Cl)c(Cl)c1 |
| 4 | 0.03 | CCN1CCN(CC)[C@@H](c2ccc(O)cc2F)[C@H]1c1ccc(O)cc1F |
| 1 | – | COc1ccc([C@H]2NCCN[C@H]2c2ccc(OC)cc2Cl)c(Cl)c1 |
| 74 | 0.42 | CCN1CCN[C@H](c2ccc(O)cc2Cl)[C@@H]1c1ccc(O)cc1Cl |
| 3 | – | COc1ccc([C@H]2NCCN[C@H]2c2c(Cl)cc(OC)cc2Cl)c(Cl)c1 |
| 4 | – | CCN1CCN(CC)[C@@H](c2ccc(OC)cc2)[C@H]1c1ccc(OC)cc1 |
| 5 | – | COc1cc(Cl)c([C@H]2NCCN[C@H]2c2c(Cl)cc(OC)cc2Cl)c(Cl)c1 |
| 0 | – | CCN1CCN(CC)[C@@H](c2ccc(OC)cc2Cl)[C@H]1c1ccc(OC)cc1Cl |
| 34 | 0.06 | CCN1CCN[C@H](c2ccc(O)cc2F)[C@@H]1c1ccc(O)cc1F |
| 7 | < 0.02 | Oc1ccc([C@H]2NCCN[C@H]2c2ccc(O)cc2Cl)c(Cl)c1 |
| 3 | – | CCN1CCN[C@H](c2ccc(OC)cc2F)[C@@H]1c1ccc(OC)cc1F |
| 7 | – | CCN1CCN(CC)[C@@H](c2ccc(OC)cc2F)[C@H]1c1ccc(OC)cc1F |
| 12 | < 0.02 | Oc1ccc(Cl)c([C@H]2NCCN[C@H]2c2c(Cl)ccc(O)c2Cl)c1Cl |
| -1 | < 0.02 | Oc1ccc([C@H]2NCCN[C@H]2c2ccc(O)cc2)cc1 |
| 37 | 0.17 | CCN1CCN(CC)[C@@H](c2ccc(O)cc2Cl)[C@H]1c1ccc(O)cc1Cl |
| 4 | < 0.02 | Oc1ccc([C@H]2NCCN[C@H]2c2ccc(O)cc2F)c(F)c1 |
| 8 | – | COc1ccc(Cl)c([C@H]2NCCN[C@H]2c2c(Cl)ccc(OC)c2Cl)c1Cl |
| 4 | – | CCN1CCN[C@H](c2ccc(OC)cc2Cl)[C@@H]1c1ccc(OC)cc1Cl |
| 8 | < 0.02 | CCN1CCN(CC)[C@@H](c2ccc(O)cc2)[C@H]1c1ccc(O)cc1 |
| 5 | – | COc1ccc([C@H]2NCCN[C@H]2c2ccc(OC)cc2)cc1 |
| 4 | – | COc1ccc([C@H]2NCCN[C@H]2c2ccc(OC)cc2F)c(F)c1 |
